The list is not random: actives were taken first. Their share in the collection is about 2.3%.
TRPC6 act – mouse TRPC6 channel activators, primary screen, cell-based, HEK293, membrane potential dye. HEK293-TRPC6 membrane potential dye fluorescence; active compounds read high. B-score at 10 µM. actives 0.13% (n = 310,000);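 active = B-score of the integrated fluorescence ratio above library mean plus 3 SD, and starting fluorescence ratio within library mean plus 5 SD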;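 also: higher score means more depolarization so channel activation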
Target sequence (Q61143 whole entry, looked up): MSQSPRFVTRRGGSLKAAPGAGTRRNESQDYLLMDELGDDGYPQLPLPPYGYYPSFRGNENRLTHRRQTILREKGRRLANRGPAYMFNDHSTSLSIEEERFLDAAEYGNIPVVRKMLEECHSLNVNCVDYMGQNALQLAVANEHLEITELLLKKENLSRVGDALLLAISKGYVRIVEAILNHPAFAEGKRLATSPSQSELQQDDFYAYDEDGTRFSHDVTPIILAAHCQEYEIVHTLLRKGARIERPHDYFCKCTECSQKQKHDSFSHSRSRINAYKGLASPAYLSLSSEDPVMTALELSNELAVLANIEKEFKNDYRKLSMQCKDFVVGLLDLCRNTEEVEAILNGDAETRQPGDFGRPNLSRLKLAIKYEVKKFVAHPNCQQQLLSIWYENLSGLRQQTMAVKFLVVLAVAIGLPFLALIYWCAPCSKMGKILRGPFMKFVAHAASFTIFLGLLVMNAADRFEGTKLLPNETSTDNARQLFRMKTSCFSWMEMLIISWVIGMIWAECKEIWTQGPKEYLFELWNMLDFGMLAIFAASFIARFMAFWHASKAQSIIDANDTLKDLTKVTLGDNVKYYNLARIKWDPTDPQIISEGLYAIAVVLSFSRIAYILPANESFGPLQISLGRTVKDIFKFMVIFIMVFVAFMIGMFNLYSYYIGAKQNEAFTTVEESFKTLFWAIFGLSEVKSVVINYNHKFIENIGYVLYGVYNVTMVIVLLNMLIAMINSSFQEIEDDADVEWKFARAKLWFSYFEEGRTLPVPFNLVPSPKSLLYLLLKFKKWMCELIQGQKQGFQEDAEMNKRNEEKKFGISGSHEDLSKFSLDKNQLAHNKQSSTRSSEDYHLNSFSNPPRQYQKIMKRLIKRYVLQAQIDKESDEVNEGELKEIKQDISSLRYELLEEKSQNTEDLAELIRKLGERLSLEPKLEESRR
TRPC6 inh – mouse TRPC6 channel inhibitors, primary screen, cell-based, HEK293, membrane potential dye; ACh-evoked depolarization; active compounds read low; AID 2553, 2010; Short transient receptor potential channel 6 (Mus musculus), Q61143; actives 1.1% (n = 310,000); B-score at 10 µM;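 active = B-score under library mean minus 3 SD, initial fluorescence not abnormally high, positive integrated signal ratio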;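 also: B-score derived from integrated fluorescence ratio over the kinetic read; more negative B-score means stronger inhibition of depolarization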
TRPC4 block – inhibitors of mouse TRPC4 channel, primary screen, Fluo4 calcium, HEK293 TRPC4beta/mu-opioid cells; Short transient receptor potential channel 4 (Mus musculus), Q9QUQ5; DAMGO-evoked Fluo4 calcium flux; active compounds read low; B-score at 10 µM; actives 0.39% (n = 300,000);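 active = B-score over 3 SD under the library average, no early fluorescence shift, positive overall ratio signal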
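test system = HEK293 cells with stable TRPC4beta plus mu-opioid receptor expression | detection = Fluo4 Ca2+ flux fluorescence | read-out = integrated fluorescence ratio relative to baseline, converted to per-well B score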
TRPC4 PAM – positive allosteric modulators of TRPC4, primary screen, cell-based, mouse TRPC4beta, HEK293 mu-opioid, Fluo-4 calcium; DAMGO EC20, Fluo-4 Ca2+ flux; active compounds read high; B-score at 10 µM; actives 0.42% (n = 310,000); AID 2227, 2009;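 active = B-score of calcium response area above 5 SD of library B-scores, with initial fluorescence ratio within 5 SD of library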;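 also: B-score of integrated fluorescence ratio over time as area under calcium response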
TRPC4 agonist – activators of mouse TRPC4 channel, primary screen, Fluo4 calcium, HEK293 TRPC4beta/mu-opioid cells; Fluo4 calcium fluorescence; active compounds read high; B-score at 10 µM; actives 0.49% (n = 310,000); AID 2237, 2010;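 active = B-score above 5 SD of library B-scores, and initial fluorescence ratio not above library mean plus 5 SD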;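 also: positive B-score marks a calcium rise read as TRPC4 activation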
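Incubation: 45 min room-temperature Fluo4 loading, 110 s read / System: HEK293 cells stably co-expressing mouse TRPC4beta and mu-opioid receptor / Signal: Fluo4 fluorescence, kinetic / Control set: buffer (low) and maximal DAMGO (high) / Measure: integrated baseline-normalised fluorescence ratio, converted to per-well B score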
* marks the source's active call; other numbers are inactive results; i = inactive.

SMILES | TRPC6 act | TRPC6 inh | TRPC4 block | TRPC4 PAM | TRPC4 agonist
CCc1ccc(CNc2ccc3c(c2)ncn3CC)cc1 | i | -5.05* | i | i | i
Nc1cccc2c1C(=O)N(CCOc1ccccc1F)C2=O | i | i | i | i | i
CCCCN(C)C(=O)c1cn(C)c2ccc(S(=O)(=O)N(C)C)cc2c1=O | i | i | i | 14* | i
N=c1n(CCN2CCCC2)c2ccccc2n1CC(O)c1ccco1 (stereo unspecified) | i | i | i | i | i
COc1ccc(CCn2c(=N)c(C(=O)NCCN3CCOCC3)cc3c(=O)n4cccc(C)c4nc32)cc1OC | i | i | i | i | i
CCCNCC(O)Cn1c2ccccc2n2c(=O)cc(C)c(C#N)c12 (stereo unspecified) | i | i | i | i | i
CN(CCC(=O)Nc1ccc(Cl)cc1)Cc1ccccc1 | i | i | i | i | 126*
CN(c1cccc(NC(=O)c2ccc(N(C)S(=O)(=O)c3ccccc3)cc2)c1)S(C)(=O)=O | i | i | i | 11* | i
N=c1n(Cc2ccc(Cl)cc2)c2ccccc2n1CC(O)COc1ccccc1 (stereo unspecified) | i | i | i | i | 86*
Cc1cc(OCCCn2ccnc2)cc(C)c1Cl | i | i | i | i | 104*
CCOC(=O)N1CCN(C(=O)c2cc3cc(F)ccc3[nH]2)CC1 | i | i | i | i | i
C=CCNC(=O)C(=O)NCC1CCCN1S(=O)(=O)c1cccs1 (stereo unspecified) | i | i | i | 86* | i
C=CCn1c(SCCN2CCCCC2)nc2c1c(=O)[nH]c(=O)n2C | i | i | i | 40* | i
CCOC(=O)c1c(NC(=O)CSc2ncnc3[nH]ncc23)sc2c1CCC(C)C2 (stereo unspecified) | i | i | i | i | i
O=C(Nc1cc(C(F)(F)F)ccc1-n1cncn1)c1ccc([N+](=O)[O-])o1 | i | i | i | i | i
CCOC(=O)c1[nH]c2ccc(OC)cc2c1NC(=O)/C=C/c1ccc2c(c1)OCO2 | i | i | i | i | i
CCCCN(CC)CCNC(=S)Nc1ccc2nc(N3CCN(C)CC3)cc(C)c2c1 | i | i | i | i | 66*
CC(C)(CSc1ccccn1)NS(=O)(=O)c1ccc(Cl)cc1 | i | i | i | 10* | i
CN1CCN(c2nc(-c3ccccc3)ncc2S(=O)(=O)c2ccccc2)CC1 | i | i | i | i | i
COc1ccc([C@@H]2[C@@H](C(=O)C(C)(C)C)N3N=Cc4ccccc4[C@@H]3C23C(=O)OC(C)(C)OC3=O)cc1OC | i | i | i | i | i
COC(=O)c1ccccc1OCCCN(C)C | i | i | i | 11* | i
O=c1oc2ccccc2c(Nc2ccccc2)c1CN1CCCCC1 | i | i | -7* | i | i
CCCCCCCn1c2c(c(=N)c3c1CCC3)CCCC2 | i | -6.04* | i | i | i
CC12CN3CC(C)(CN(C1)C3c1ccc(Cl)cc1Cl)C2O (stereo unspecified) | i | i | -6* | i | 48*
COc1cc(OC)cc(Oc2ccc(S(=O)(=O)N3CCCCC3)cc2[N+](=O)[O-])c1 | i | i | i | i | i
SMILES | TRPC6 act | TRPC6 inh | TRPC4 block | TRPC4 PAM | TRPC4 agonist
CCN1CCCC1CNC(=O)C(=O)NC(C)c1ccccc1 (stereo unspecified) | i | i | i | i | i
COc1ccc(N2CCN(C(CNS(=O)(=O)c3cc(F)ccc3F)c3cccnc3)CC2)cc1 (stereo unspecified) | i | i | i | i | i
CC(C)c1ccc(N2C(=O)CC(Sc3ncn[nH]3)C2=O)cc1 (stereo unspecified) | i | i | i | i | i
COc1cc(SC)ccc1C(=O)Nc1nccs1 | i | i | i | i | i
O=C(Cc1c(Cl)cccc1Cl)OCC(=O)N1CCc2ccccc2C1 | i | i | i | i | i
Cc1cccc(/C=N/NC(=O)NC2CCCCC2)c1 | i | i | i | i | i
CCn1cc(S(=O)(=O)N2CCc3ccccc3C2)cn1 | i | i | i | i | i
COc1ccc(NS(=O)(=O)c2cccc(C(=O)NCc3ccco3)c2)cc1 | i | i | i | i | i
Cc1nn(-c2ccccc2)c2nc(-c3ccccc3)cc(C(=O)N3CCOCC3)c12 | i | i | i | 14* | i
CCCc1cc(C(=O)Cc2ccc(C(=O)OCC)o2)c(O)cc1O | i | -5.46* | i | i | i
CC1CCCCC1NC(=O)c1cc2ccccc2o1 (stereo unspecified) | i | i | i | 30* | i
O=C(/C=C/c1ccc(S(=O)(=O)N2CCOCC2)cc1)NC(=S)Nc1ccc(N2CCOCC2)cc1 | i | i | i | 12* | i
Cc1cc2ccccn2c1C(=O)c1cc([N+](=O)[O-])cc([N+](=O)[O-])c1 | i | i | i | 12* | i
COC(=O)c1cnc(Oc2c(Cl)cc(N)cc2Cl)cc1C(F)(F)F | i | i | i | 22* | i
CCCCn1c(N)nc2ccccc21 | i | i | i | i | i
CCN(CC)CCCNC(=S)N1CCn2c(nc3ccccc32)C1 | i | i | i | i | i
CC(=O)C1=C(O)C(=O)N(c2cccnc2)C1c1ccc(Cl)cc1 (stereo unspecified) | i | i | i | i | i
Cc1ccc(NS(=O)(=O)c2cc(C(=O)NCc3ccccn3)ccc2Cl)cc1C | i | i | i | 11* | i
N#Cc1ccc(/C=C/C(=O)c2ccco2)cc1 | i | i | i | i | i

Screening data: PubChem BioAssay, Johns Hopkins Ion Channel Center
